Results from ChEMBL document CHEMBL4732233, “Faropenem reacts with serine and metallo-β-lactamases to give multiple products” (Eur J Med Chem, 2021).

How the values were obtained:
[1] = Drug metabolism assessed as VIM-2 (unknown origin)-mediated compound hydrolysis by measuring (R)-2-((1S,2R)-1-carboxy-2-hydroxypropyl)-5-((R)-tetrahydrofuran-2-yl)-2,3-dihydrothiazole-4-carboxylic acid formation at 5 mM incubated for 5 mins by 1H-NMR based analysis; type: ADME; settings: bacteria, 5000 µM
[2] = Drug metabolism assessed as L1 (unknown origin)-mediated compound hydrolysis by measuring (R)-2-((1S,2R)-1-carboxy-2-hydroxypropyl)-5-((R)-tetrahydrofuran-2-yl)-2,3-dihydrothiazole-4-carboxylic acid formation at 5 mM incubated for 5 mins by 1H-NMR based analysis; type: ADME; settings: bacteria, 5000 µM
How it was run: (§1)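 L1 enzyme (125 nM) reacted with 5 mM faropenem for 5 min in 50 mM sodium phosphate pH 7.5 containing 10% (v/v) D2O. Product species assigned by 1H NMR (700 MHz) methyl resonances.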

[3] = Drug metabolism assessed as OXA10 (unknown origin)-mediated compound hydrolysis by measuring (S)-2-((1S,2R)-1-carboxy-2-hydroxypropyl)-5-((R)-tetrahydrofuran-2-yl)-2,3-dihydrothiazole-4-carboxylic acid formation at 5 mM incubated for 16 hrs by 1H-NMR based analysis; type: ADME; settings: bacteria, 5000 µM
How it was run: (§2)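 OXA-10 at 5 μM with 5 mM faropenem, incubated 16 h in 50 mM sodium phosphate, pH 7.5, 10% (v/v) D2O. Product formation read by 1H NMR (700 MHz) methyl group resonances.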

[4] = Drug metabolism assessed as OXA-23 (unknown origin)-mediated compound hydrolysis by measuring (S)-2-((1S,2R)-1-carboxy-2-hydroxypropyl)-5-((R)-tetrahydrofuran-2-yl)-2,3-dihydrothiazole-4-carboxylic acid formation at 2 mM incubated for 15 mins by 1H-NMR based analysis; type: ADME; settings: bacteria, 0.25 h, 2000 µM
[5] = Drug metabolism assessed as OXA-48 (unknown origin)-mediated compound hydrolysis by measuring (S)-2-((1S,2R)-1-carboxy-2-hydroxypropyl)-5-((R)-tetrahydrofuran-2-yl)-2,3-dihydrothiazole-4-carboxylic acid formation at 5 mM incubated for 55 mins by 1H-NMR based analysis; type: ADME; settings: bacteria, 5000 µM
How it was run: (§3)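 Reaction of OXA-48 (5 μM) with 5 mM faropenem for 55 min in 50 mM sodium phosphate pH 7.5, 10% (v/v) D2O. Products assigned from methyl group resonances in 700 MHz 1H NMR spectra.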

[6] = Drug metabolism assessed as VIM-1 (unknown origin)-mediated compound hydrolysis by measuring (S)-2-((1S,2R)-1-carboxy-2-hydroxypropyl)-5-((R)-tetrahydrofuran-2-yl)-2,3-dihydrothiazole-4-carboxylic acid formation at 5 mM incubated for 5 mins by 1H-NMR based analysis; type: ADME; settings: bacteria, 5000 µM
[7] = Drug metabolism assessed as VIM-2 (unknown origin)-mediated compound hydrolysis by measuring (S)-2-((1S,2R)-1-carboxy-2-hydroxypropyl)-5-((R)-tetrahydrofuran-2-yl)-2,3-dihydrothiazole-4-carboxylic acid formation at 5 mM incubated for 5 mins by 1H-NMR based analysis; type: ADME; settings: bacteria, 5000 µM
[8] = Drug metabolism assessed as L1 (unknown origin)-mediated compound hydrolysis by measuring (S)-2-((1S,2R)-1-carboxy-2-hydroxypropyl)-5-((R)-tetrahydrofuran-2-yl)-2,3-dihydrothiazole-4-carboxylic acid formation at 5 mM incubated for 5 mins by 1H-NMR based analysis; type: ADME; settings: bacteria, 5000 µM; how it was run: as §1
[9] = Drug metabolism assessed as OXA-23 (unknown origin)-mediated compound hydrolysis by measuring (R)-2-((1S,2R)-1-carboxy-2-hydroxypropyl)-5-(4-hydroxybutylidene)-2,5-dihydrothiazole-4-carboxylic acid formation at 2 mM incubated for 15 mins by 1H-NMR based analysis; type: ADME; settings: bacteria, 0.25 h, 2000 µM
[10] = Drug metabolism assessed as OXA-48 (unknown origin)-mediated compound hydrolysis by measuring (R)-2-((1S,2R)-1-carboxy-2-hydroxypropyl)-5-(4-hydroxybutylidene)-2,5-dihydrothiazole-4-carboxylic acid formation at 5 mM incubated for 55 mins by 1H-NMR based analysis; type: ADME; settings: bacteria, 5000 µM; how it was run: as §3
[11] = Drug metabolism assessed as VIM-1 (unknown origin)-mediated compound hydrolysis by measuring (R)-2-((1S,2R)-1-carboxy-2-hydroxypropyl)-5-(4-hydroxybutylidene)-2,5-dihydrothiazole-4-carboxylic acid formation at 5 mM incubated for 5 mins by 1H-NMR based analysis; type: ADME; settings: bacteria, 5000 µM
[12] = Drug metabolism assessed as OXA10 (unknown origin)-mediated compound hydrolysis by measuring (S)-2-((1S,2R)-1-carboxy-2-hydroxypropyl)-5-(4-hydroxybutylidene)-2,5-dihydrothiazole-4-carboxylic acid formation at 5 mM incubated for 16 hrs by 1H-NMR based analysis; type: ADME; settings: bacteria, 5000 µM; how it was run: as §2
[13] = Drug metabolism assessed as OXA-23 (unknown origin)-mediated compound hydrolysis by measuring (S)-2-((1S,2R)-1-carboxy-2-hydroxypropyl)-5-(4-hydroxybutylidene)-2,5-dihydrothiazole-4-carboxylic acid formation at 2 mM incubated for 15 mins by 1H-NMR based analysis; type: ADME; settings: bacteria, 0.25 h, 2000 µM
[14] = Drug metabolism assessed as VIM-1 (unknown origin)-mediated compound hydrolysis by measuring (S)-2-((1S,2R)-1-carboxy-2-hydroxypropyl)-5-(4-hydroxybutylidene)-2,5-dihydrothiazole-4-carboxylic acid formation at 5 mM incubated for 5 mins by 1H-NMR based analysis; type: ADME; settings: bacteria, 5000 µM
[15] = Drug metabolism assessed as NDM-1 (unknown origin)-mediated compound hydrolysis by measuring (S)-2-((1S,2R)-1-carboxy-2-hydroxypropyl)-5-(4-hydroxybutylidene)-2,5-dihydrothiazole-4-carboxylic acid formation at 5 mM incubated for 5 mins by 1H-NMR based analysis; type: ADME; settings: bacteria, 5000 µM
How it was run: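 NDM-1 used at 5 μM with 5 mM faropenem, 5 min incubation, in 50 mM sodium phosphate, pH 7.5, 10% (v/v) D2O. Degradation products monitored by 700 MHz 1H NMR via methyl group signals.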

[16] = Drug metabolism assessed as KPC-2 (unknown origin)-mediated compound hydrolysis by measuring (S)-2-((1S,2R)-1-carboxy-2-hydroxypropyl)-5-(4-hydroxybutylidene)-2,5-dihydrothiazole-4-carboxylic acid formation at 5 mM incubated for 72 mins by 1H-NMR based analysis; type: ADME; settings: bacteria, 1.2 h, 5000 µM
[17] = Drug metabolism assessed as VIM-2 (unknown origin)-mediated compound hydrolysis by measuring (2R)-2-((1S,2R)-1-carboxy-2-hydroxypropyl)-5-((R)-tetrahydrofuran-2-yl)-2,5-dihydrothiazole-4-carboxylic acid formation at 5 mM incubated for 5 mins by 1H-NMR based analysis; type: ADME; settings: bacteria, 5000 µM
Bacteria [18] = tested on: Bacteria
Bacteria [19] = tested on: Bacteria; remark: listed apart in the source
Bacteria [20] = tested on: Bacteria; remark: listed apart in the source
Bacteria [21] = tested on: Bacteria; remark: listed apart in the source
[22] = tested on: Mycobacterium tuberculosis H37Rv
Bacteria [23] = tested on: Bacteria; remark: listed apart in the source
Bacteria [24] = tested on: Bacteria; remark: listed apart in the source
Bradyrhizobium japonicum = settings: USDA110

SMILES: C[C@@H](O)[C@H]1C(=O)N2C(C(=O)O)=C([C@H]3CCCO3)S[C@H]12 [FAROPENEM]
- Drug metabolism [1]: Metabolite_Detected
- Drug metabolism [2]: Metabolite_Detected
- Drug metabolism [3]: Metabolite_Detected
- Drug metabolism [4]: Metabolite_Detected
- Drug metabolism [5]: Metabolite_Detected
- Drug metabolism [6]: Metabolite_Detected
- Drug metabolism [7]: Metabolite_Detected
- Drug metabolism [8]: Metabolite_Detected
- Drug metabolism [9]: Metabolite_Detected
- Drug metabolism [10]: Metabolite_Detected
- Drug metabolism [11]: Metabolite_Detected
- Drug metabolism [12]: Metabolite_Detected
- Drug metabolism [13]: Metabolite_Detected
- Drug metabolism [14]: Metabolite_Detected
- Drug metabolism [15]: Metabolite_Detected
- Drug metabolism [16]: Metabolite_Detected
- Drug metabolism [17]: Metabolite_Detected
- kcat (Bacteria [18]): 36.7 s⁻¹
- kcat (Klebsiella pneumoniae): 14.7 s⁻¹
- Km (Bacteria [19]): 16.6 µM
- Km (Bacteria [20]): 5.11 µM
- Km (Bacteria [21]): 36.3 µM
- Km [22]: 23 µM
- kcat/Km (Bacteria [23]): 220000 M⁻¹ s⁻¹
- kcat/Km (Bacteria [24]): 7.17e+06 M⁻¹ s⁻¹
- kcat/Km (Bradyrhizobium japonicum): 8000 M⁻¹ s⁻¹
